Assay [1] addresses T1, Cathepsin B (Homo sapiens, UniProt P07858). Kind of assay: Inhibition of cathepsin-B using Z-Arg-Arg AMC as substrate by fluorescence assay relative to control. The conditions noted are these: concentration not given here. The essentials: (§1)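 Z-Arg-Arg AMC as fluorogenic substrate, compounds titrated. Mean fluorescence units ± SEM were normalized to percent of control. Percent inhibition and IC50 range were fitted by nonlinear regression with one-site competition equations. Untreated control activity was compared with the highest compound concentration by unpaired t test.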

Assay [2] concerns Hippocampus. As to the kind of experiment: Up-regulation of cathepsin-B level in lysosome of rat hippocampal slice cultures at 10 uM after 4 days by immunoblot analysis relative to PADK. On the technique in general: In western blotting, separated proteins are transferred to a membrane and probed.
Assay [3] relates to Hippocampus. Kind of assay: Up-regulation of cathepsin-D level in lysosome of rat hippocampal slice cultures at 10 uM after 4 days by immunoblot analysis relative to PADK.
For assay [4], the system named is Hippocampus. As to the kind of experiment: Up-regulation of cathepsin-B level in lysosome of rat hippocampal slice cultures at 20 uM after 4 days by immunoblot analysis. The conditions noted are these: 10 uM, in the assay text read “10 uM” for “20 uM”. In kind it is functional, tissue-based.
Assay [5] relates to Hippocampus. Kind of assay: Up-regulation of cathepsin-D level in lysosome of rat hippocampal slice cultures at 3 to 10 uM after 4 days by immunoblot analysis. In kind it is functional, tissue-based. The essentials:
(§2)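 Organotypic hippocampal slice cultures from rat were treated daily with compound or vehicle. Cathepsin immunoreactivity was measured by immunoblot image analysis and reported as mean IOD ± SEM. Where stated, brefeldin A was co-present.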

Assay [6] addresses T1, Cathepsin B. As to the kind of experiment: Inhibition of cathepsin-B using Z-Arg-Arg AMC as substrate by fluorescence assay. The essentials: as §1
The subject of assay [7] is Hippocampus. As to the kind of experiment: Up-regulation of cathepsin-B level in lysosome of rat hippocampal slice cultures at 3 to 10 uM after 4 days by immunoblot analysis in presence of brefeldin-A. The format is functional, tissue-based. In short, it runs like this:
as §2

In assay [8] the test system is Hippocampus. As to the kind of experiment: Up-regulation of cathepsin-B level in lysosome of rat hippocampal slice cultures at 3 to 10 uM after 4 days by immunoblot analysis. The format is functional, tissue-based. In short, it runs like this:
as §2

Assay [9] concerns Hippocampus. As to the kind of experiment: Up-regulation of cathepsin-D level in lysosome of rat hippocampal slice cultures at 3 to 10 uM after 4 days by immunoblot analysis in presence of brefeldin-A. In kind it is functional, tissue-based. The essentials:
as §2

Assay [10] concerns Mus musculus. Kind of assay: Inhibition of presynaptic loss of amphiphysin-I protein level in APPSwInd transgenic mouse 20Lms/2J hippocampal homogenates at 25 mg/kg, ip qd for 9 days relative to wild type mouse. The conditions noted are these: Hippocampus.
The subject of assay [11] is Mus musculus. Kind of assay: Inhibition of postsynaptic loss of GluR1 protein level in APPSwInd transgenic mouse 20Lms/2J hippocampal homogenates at 25 mg/kg, ip qd for 9 days relative to wild type mouse. Details: dose 25 mg/kg. The note with it: Hippocampus. The format is functional, organism-based.
The subject of assay [12] is Mus musculus. As to the kind of experiment: Reduction of 8 to 10-kDa oligomeric amyloid beta species in APPSwInd transgenic mouse 20Lms/2J hippocampal homogenates at 25 mg/kg, ip qd for 9 days relative to wild type mouse. The format is functional, organism-based. Details: dose 25 mg/kg. The conditions noted are these: Hippocampus.
For assay [13], the system named is Mus musculus. Kind of assay: Increase of active form of cathepsin-B level in APPSwInd transgenic mouse 20Lms/2J hippocampal homogenates at 25 mg/kg, ip qd for 9 days relative to wild type mouse. The format is functional, organism-based. Details: dose 25 mg/kg. The conditions noted are these: Hippocampus.
The test system of assay [14] is Hippocampus. Kind of assay: Up-regulation of cathepsin-B level in lysosome of rat hippocampal slice cultures at 0.3 to 1 uM after 4 days by immunoblot analysis. The format is functional, tissue-based. The essentials:
as §2

The test system of assay [15] is Hippocampus. As to the kind of experiment: Up-regulation of cathepsin-D level in lysosome of rat hippocampal slice cultures at 0.3 to 1 uM after 4 days by immunoblot analysis. In kind it is functional, tissue-based. The essentials:
as §2

Calls of active or inactive are those of the source. The rule behind the calls is not given here.

As for `[N-]=[N+]=CC(=O)N(Cc1ccccc1)C[C@@H](O)[C@H](Cc1ccccc1)NC(=O)OCc1ccccc1`, the inhibition on Cathepsin B [1] came out at 13%. In addition, the “fold change (FC)” value with Hippocampus [2] and in the assay with Hippocampus [3] was 2 each time. The outcome with Hippocampus [4] was Active.

Take `C[C@H](NC(=O)[C@H](Cc1ccccc1)NC(=O)OCc1ccccc1)C(=O)C=[N+]=[N-]`: the result with Hippocampus [5] and with Hippocampus [8] was Active. Besides, 9400 nM corresponded to half-maximal inhibition against Cathepsin B [6] (IC50). The result with Hippocampus [7] and in the assay with Hippocampus [9] was inactive. In addition, the inhibition against Cathepsin B [1] was determined as 100%.

Compound `N#[N+][CH-]C(=O)N(Cc1ccccc1)C[C@@H](O)[C@H](Cc1ccccc1)NC(=O)OCc1ccccc1` displayed an IC50 against Cathepsin B [6] of 2000 nM.

Consider `CC(=O)N(Cc1ccccc1)C[C@@H](O)[C@H](Cc1ccccc1)NC(=O)OCc1ccccc1`, for which the inhibition result in the assay on Mus musculus [10] and in the assay with Mus musculus [11] was “Active” each time. Moreover, the IC50 against Cathepsin B [6] was above 100000 nM. At Cathepsin B [1], this compound gave an inhibition of 8%. Further, the outcome with Mus musculus [12], with Hippocampus [4] and in the assay on Mus musculus [13] was Active.

For the compound `CCCNC(=O)[C@H]1O[C@@H]1C(=O)N[C@H](C(=O)N1CCC[C@H]1C(=O)OC)[C@@H](C)CC`, on Cathepsin B [6], the IC50 amounted to 80 nM. Further, the result in the assay on Hippocampus [14] and with Hippocampus [15] was inactive. The same compound displayed an inhibition against Cathepsin B [1] of 100%.

By inhibition is commonly meant the drop in the measured response relative to a control, in per cent. Usually IC50 stands for the concentration that gives 50% inhibition. A lower IC50 goes with higher potency.

For the origin of these results see ChEMBL document CHEMBL2176904, “Nonpeptidic lysosomal modulators derived from z-phe-ala-diazomethylketone for treating protein accumulation diseases” (ACS Med Chem Lett, 2012).
